# From ChEMBL document CHEMBL2331471, “Vegfrecine, an inhibitor of VEGF receptor tyrosine kinases isolated from the culture broth of Streptomyces sp” (J Nat Prod, 2013)
# pIC50: −log10 of the molar value. Calls of active or inactive are those of the source. No cut-off for these calls is given here.
# Tests used:
# [1] = target: Vascular endothelial growth factor receptor 3 (Homo sapiens, UniProt P35916); test: Inhibition of Flt4 (unknown origin) after 20 mins by scintillation counting
# Outline: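 Radiometric filter-plate kinase assay for Flt-1, Flt-4 and PDGFR-α. Buffer: 20 mM Tris-HCl pH 7.4, 3 mM MnCl2, 3 mM MgCl2, 50 μg/mL poly GluTyr, 100 mM NaCl, Na3VO4, DTT, 0.5% BSA. Kinase (55 ng) plus compound in 2% DMSO buffer; reaction started with 4 μM ATP/32P-ATP solution. Ran 20 min at room temperature, stopped with 30% TCA, washed with 15% TCA, scintillation counted.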
# [2] = tested on: NIH3T3; test: Cytotoxicity against mouse NIH/3T3 cells overexpressing KDR (unknown origin) after 48 hrs; type: cell-based; conditions: nih3t3, 48 h
# Outline: (§1)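 MTT viability assay: NIH3T3-Flt-1 or NIH3T3-KDR cells, grown in DMEM with 10% FCS, glutamine and 200 μg/mL G418, were seeded at 3 × 10^3 cells/well with or without test samples and incubated 2 days. MTT was then added for 2 h, formazan dissolved overnight in 10% SDS, and absorbance read at 570 nm.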
# [3] = tested on: NIH3T3; test: Cytotoxicity against mouse NIH/3T3 cells overexpressing Flt-1 (unknown origin) after 48 hrs; type: cell-based; conditions: nih3t3, 48 h; outline: as §1
# [4] = tested on: NIH3T3; test: Cytotoxicity against mouse NIH/3T3 cells overexpressing Flt-1 (unknown origin) at 10 uM after 2 hrs; type: cell-based; conditions: nih3t3, 2 h
# [5] = target: T1, Vascular endothelial growth factor receptor 1 (Homo sapiens, UniProt P17948); test: Inhibition of ligand-induced phosphorylation of Flt-1 (unknown origin) overexpressed in NIH-3T3 cells at 10 uM after 2 hrs by immunoblotting; type: cell-based; conditions: NIH3T3
# Outline: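 Subconfluent NIH3T3-Flt-1 cells were serum-starved 16 h, exposed to samples for 2 h, then stimulated 5 min with 50 ng/mL recombinant human VEGF-A. Cells were lysed in HEPES/Triton buffer containing Na3VO4, PMSF and aprotinin. Lysates were immunoblotted with anti-phosphotyrosine, anti-Flt-1 and anti-actin antibodies.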
# [6] = target: Fibroblast growth factor receptor (Homo sapiens, UniProt P22607+P11362+P22455+P21802); test: Inhibition of FGFR (unknown origin) after 20 mins by scintillation counting; type: protein assay
# [7] = target: Epidermal growth factor receptor (Homo sapiens, UniProt P00533); test: Inhibition of EGFR (unknown origin) after 20 mins by scintillation counting
# [8] = target: Platelet-derived growth factor receptor alpha (Homo sapiens, UniProt P16234); test: Inhibition of PDGFR-alpha (unknown origin) after 20 mins by scintillation counting
# [9] = target: Platelet-derived growth factor receptor beta (Homo sapiens, UniProt P09619); test: Inhibition of PDGFR-beta (unknown origin) after 20 mins by scintillation counting
# [10] = target: T1, Vascular endothelial growth factor receptor 1; test: Inhibition of GST-Flt1 kinase domain (unknown origin) expressed in baculovirus infected Sf9 cells after 20 mins by scintillation counting
# [11] = target: Vascular endothelial growth factor receptor 2 (Homo sapiens, UniProt P35968)
# Vascular endothelial growth factor receptor 3, sequence (P35916 whole entry): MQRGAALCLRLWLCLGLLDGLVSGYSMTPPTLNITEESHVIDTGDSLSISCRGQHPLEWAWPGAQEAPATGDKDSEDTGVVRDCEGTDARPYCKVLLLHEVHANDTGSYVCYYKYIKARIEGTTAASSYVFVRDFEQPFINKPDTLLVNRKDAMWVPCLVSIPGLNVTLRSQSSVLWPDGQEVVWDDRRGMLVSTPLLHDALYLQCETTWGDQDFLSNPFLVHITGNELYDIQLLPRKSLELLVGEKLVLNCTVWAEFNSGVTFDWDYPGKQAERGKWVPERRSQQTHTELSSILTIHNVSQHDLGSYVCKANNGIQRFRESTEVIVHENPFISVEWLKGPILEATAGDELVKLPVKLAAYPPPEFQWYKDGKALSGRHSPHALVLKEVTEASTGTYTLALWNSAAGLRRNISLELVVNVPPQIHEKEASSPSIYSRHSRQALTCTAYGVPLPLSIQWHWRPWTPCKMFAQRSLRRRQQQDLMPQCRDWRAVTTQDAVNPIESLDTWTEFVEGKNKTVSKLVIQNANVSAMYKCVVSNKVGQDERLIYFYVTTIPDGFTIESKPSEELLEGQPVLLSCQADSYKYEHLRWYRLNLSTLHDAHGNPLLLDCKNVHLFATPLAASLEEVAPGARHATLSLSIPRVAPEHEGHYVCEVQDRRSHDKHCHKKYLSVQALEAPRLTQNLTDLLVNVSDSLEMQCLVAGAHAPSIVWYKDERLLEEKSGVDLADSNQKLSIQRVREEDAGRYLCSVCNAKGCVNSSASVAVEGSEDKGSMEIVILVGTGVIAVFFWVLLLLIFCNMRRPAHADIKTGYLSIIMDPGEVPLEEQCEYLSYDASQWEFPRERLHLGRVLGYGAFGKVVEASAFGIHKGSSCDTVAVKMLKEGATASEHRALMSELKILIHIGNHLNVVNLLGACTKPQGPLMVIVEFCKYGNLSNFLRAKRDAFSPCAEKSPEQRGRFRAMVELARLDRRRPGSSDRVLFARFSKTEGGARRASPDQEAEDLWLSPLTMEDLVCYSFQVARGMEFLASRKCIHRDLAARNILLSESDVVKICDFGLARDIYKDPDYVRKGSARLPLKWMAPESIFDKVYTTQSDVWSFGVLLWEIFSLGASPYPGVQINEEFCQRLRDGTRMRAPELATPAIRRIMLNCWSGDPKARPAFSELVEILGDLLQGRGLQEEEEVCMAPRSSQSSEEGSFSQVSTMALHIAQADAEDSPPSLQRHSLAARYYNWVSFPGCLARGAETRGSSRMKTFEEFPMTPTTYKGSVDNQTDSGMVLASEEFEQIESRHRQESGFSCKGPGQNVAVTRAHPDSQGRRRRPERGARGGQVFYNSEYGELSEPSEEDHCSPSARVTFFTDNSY
# T1 sequence (P17948 whole entry): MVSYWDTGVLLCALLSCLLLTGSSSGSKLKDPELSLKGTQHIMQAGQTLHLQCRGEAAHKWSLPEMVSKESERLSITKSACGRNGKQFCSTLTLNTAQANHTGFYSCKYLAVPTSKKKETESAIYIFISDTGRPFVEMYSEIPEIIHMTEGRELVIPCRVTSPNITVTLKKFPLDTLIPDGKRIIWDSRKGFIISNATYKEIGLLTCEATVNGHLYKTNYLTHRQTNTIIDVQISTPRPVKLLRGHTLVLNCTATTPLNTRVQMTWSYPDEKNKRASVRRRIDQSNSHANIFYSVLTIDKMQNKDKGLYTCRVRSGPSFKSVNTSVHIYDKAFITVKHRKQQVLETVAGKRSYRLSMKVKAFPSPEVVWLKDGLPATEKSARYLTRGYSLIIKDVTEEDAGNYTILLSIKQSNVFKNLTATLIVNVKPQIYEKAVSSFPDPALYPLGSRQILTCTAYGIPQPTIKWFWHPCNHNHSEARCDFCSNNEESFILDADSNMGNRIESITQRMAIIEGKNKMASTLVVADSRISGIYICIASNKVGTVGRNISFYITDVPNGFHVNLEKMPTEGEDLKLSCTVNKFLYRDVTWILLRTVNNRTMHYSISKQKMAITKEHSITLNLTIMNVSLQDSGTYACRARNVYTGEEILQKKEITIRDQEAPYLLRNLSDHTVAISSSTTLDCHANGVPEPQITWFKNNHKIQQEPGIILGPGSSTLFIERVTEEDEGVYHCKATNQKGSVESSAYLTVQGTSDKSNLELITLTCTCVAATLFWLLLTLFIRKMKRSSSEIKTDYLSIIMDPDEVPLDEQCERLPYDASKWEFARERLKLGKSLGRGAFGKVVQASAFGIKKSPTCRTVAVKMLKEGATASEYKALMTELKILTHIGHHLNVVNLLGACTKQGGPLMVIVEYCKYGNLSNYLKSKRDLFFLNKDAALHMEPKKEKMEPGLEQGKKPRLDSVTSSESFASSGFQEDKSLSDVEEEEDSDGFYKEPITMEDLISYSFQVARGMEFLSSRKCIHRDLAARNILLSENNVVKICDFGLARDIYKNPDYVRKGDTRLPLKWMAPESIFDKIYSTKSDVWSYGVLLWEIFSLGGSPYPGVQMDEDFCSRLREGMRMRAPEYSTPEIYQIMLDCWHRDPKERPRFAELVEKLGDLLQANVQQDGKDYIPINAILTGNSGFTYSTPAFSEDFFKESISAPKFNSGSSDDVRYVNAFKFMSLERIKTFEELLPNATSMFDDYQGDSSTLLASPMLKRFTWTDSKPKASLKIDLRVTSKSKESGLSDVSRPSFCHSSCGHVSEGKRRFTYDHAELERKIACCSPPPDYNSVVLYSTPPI
# Platelet-derived growth factor receptor beta, sequence (P09619 whole entry, the tested form may be a part): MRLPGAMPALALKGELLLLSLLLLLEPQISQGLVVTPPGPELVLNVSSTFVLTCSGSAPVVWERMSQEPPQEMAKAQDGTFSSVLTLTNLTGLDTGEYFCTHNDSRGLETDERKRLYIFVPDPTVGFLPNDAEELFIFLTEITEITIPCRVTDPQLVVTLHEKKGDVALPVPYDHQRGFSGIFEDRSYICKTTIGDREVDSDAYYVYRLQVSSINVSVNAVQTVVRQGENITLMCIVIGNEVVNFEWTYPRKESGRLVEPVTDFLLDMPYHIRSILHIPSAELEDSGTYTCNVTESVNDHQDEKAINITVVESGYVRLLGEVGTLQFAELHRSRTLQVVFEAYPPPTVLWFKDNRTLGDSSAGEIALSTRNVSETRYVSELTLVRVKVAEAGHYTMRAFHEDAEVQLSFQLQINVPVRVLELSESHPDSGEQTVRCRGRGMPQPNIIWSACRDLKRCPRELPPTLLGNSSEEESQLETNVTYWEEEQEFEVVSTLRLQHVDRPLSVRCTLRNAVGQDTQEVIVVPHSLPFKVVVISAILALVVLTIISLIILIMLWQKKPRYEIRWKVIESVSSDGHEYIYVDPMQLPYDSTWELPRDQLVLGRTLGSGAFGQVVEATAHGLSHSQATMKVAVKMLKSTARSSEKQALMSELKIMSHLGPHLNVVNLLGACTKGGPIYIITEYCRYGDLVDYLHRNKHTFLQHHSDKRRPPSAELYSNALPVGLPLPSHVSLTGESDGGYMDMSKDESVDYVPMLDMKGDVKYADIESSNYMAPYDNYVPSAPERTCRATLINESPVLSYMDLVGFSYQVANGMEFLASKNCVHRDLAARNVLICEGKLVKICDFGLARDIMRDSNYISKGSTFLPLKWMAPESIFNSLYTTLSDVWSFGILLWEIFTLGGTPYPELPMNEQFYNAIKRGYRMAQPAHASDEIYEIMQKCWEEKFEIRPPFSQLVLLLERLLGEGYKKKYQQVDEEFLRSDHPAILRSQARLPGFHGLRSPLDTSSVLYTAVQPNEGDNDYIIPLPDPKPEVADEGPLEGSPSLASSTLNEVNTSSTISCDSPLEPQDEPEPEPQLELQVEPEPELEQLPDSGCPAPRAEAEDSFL
# Platelet-derived growth factor receptor alpha, sequence (P16234 whole entry): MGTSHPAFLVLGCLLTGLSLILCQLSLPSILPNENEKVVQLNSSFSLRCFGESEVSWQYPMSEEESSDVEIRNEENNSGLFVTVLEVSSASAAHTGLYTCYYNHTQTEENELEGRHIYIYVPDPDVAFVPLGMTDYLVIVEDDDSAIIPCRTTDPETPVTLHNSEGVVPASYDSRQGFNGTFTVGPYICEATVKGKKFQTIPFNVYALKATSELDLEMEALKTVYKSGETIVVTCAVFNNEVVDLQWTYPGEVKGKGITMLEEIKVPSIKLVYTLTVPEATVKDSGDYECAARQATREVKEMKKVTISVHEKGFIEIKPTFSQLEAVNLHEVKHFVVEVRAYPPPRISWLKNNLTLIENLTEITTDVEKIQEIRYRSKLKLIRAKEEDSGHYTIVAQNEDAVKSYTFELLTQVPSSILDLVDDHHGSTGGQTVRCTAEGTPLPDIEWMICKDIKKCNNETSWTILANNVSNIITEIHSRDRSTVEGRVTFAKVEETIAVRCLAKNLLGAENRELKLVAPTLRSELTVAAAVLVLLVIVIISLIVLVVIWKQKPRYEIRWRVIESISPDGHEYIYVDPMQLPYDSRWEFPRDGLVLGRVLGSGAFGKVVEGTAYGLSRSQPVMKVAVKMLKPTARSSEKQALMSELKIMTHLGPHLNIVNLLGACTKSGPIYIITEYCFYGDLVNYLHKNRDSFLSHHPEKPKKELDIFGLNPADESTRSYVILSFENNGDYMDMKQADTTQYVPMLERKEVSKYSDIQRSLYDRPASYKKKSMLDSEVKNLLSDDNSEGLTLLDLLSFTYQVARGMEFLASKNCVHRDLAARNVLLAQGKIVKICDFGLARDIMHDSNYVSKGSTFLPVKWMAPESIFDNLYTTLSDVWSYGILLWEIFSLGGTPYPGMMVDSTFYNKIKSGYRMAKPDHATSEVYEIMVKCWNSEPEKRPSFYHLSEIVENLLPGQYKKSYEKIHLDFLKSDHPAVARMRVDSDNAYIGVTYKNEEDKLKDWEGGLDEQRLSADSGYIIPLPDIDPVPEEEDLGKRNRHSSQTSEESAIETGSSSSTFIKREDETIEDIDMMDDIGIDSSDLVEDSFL
pIC50 [1],Activity [5],IC50 [6] [nM],pIC50 [7],pIC50 [8],pIC50 [9],pIC50 [10],pIC50 [11],Compound,Activity [2] [µM],Activity [3] [µM],Activity [4]
6.30,,,,,,,,Cc1cc(C)c(/C=C2\C(=O)Nc3ccccc32)[nH]1 [SEMAXANIB],,,
8.74,Active,730,5.59,5.49,6.32,7.74,7.96,NC(=O)C1=C(N)C(=O)C=C(Nc2ccccc2O)C1=O [VEGFRECINE],12,3,Non-toxic
